Reference: ChEMBL document CHEMBL4842367, “Strategies toward Discovery of Potent and Orally Bioavailable Proteolysis Targeting Chimera Degraders of Androgen Receptor for the Treatment of Prostate Cancer” (J Med Chem, 2021)

How the values were obtained:
Assay type in all cases: cell-based
[1] = biological target: T1, Protein cereblon/Androgen receptor (Homo sapiens, UniProt P10275+Q96SW2); experiment: Protac activity at CRBN/AR in human VCaP cells assessed as induction of AR degradation at 0.01 uM measured after 24 hrs by western blot analysis relative to control
In short: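 VCaP cells treated 24 h at 1, 10, 100 and 1000 nM; lysed in RIPA with protease/phosphatase inhibitors, run on 4–12% SDS-PAGE, blotted to PVDF. AR bands background-subtracted and normalized to loading control; degradation relative to DMSO, average of three independent experiments.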

[2] = biological target: T1, Protein cereblon/Androgen receptor; experiment: Protac activity at CRBN/AR in human VCaP cells assessed as induction of AR degradation at 0.001 uM measured after 24 hrs by western blot analysis relative to control
[3] = biological target: T1, Protein cereblon/Androgen receptor; experiment: Protac activity at CRBN/AR in human VCaP cells assessed as induction of AR degradation at 0.1 uM measured after 24 hrs by western blot analysis relative to control
[4] = biological target: T1, Protein cereblon/Androgen receptor; experiment: Protac activity at CRBN/AR in human VCAP cells assessed as induction of AR degradation at 1 uM by western blot analysis relative to control; settings: time 24.0 hrs

T1 sequence (P10275 whole entry, looked up): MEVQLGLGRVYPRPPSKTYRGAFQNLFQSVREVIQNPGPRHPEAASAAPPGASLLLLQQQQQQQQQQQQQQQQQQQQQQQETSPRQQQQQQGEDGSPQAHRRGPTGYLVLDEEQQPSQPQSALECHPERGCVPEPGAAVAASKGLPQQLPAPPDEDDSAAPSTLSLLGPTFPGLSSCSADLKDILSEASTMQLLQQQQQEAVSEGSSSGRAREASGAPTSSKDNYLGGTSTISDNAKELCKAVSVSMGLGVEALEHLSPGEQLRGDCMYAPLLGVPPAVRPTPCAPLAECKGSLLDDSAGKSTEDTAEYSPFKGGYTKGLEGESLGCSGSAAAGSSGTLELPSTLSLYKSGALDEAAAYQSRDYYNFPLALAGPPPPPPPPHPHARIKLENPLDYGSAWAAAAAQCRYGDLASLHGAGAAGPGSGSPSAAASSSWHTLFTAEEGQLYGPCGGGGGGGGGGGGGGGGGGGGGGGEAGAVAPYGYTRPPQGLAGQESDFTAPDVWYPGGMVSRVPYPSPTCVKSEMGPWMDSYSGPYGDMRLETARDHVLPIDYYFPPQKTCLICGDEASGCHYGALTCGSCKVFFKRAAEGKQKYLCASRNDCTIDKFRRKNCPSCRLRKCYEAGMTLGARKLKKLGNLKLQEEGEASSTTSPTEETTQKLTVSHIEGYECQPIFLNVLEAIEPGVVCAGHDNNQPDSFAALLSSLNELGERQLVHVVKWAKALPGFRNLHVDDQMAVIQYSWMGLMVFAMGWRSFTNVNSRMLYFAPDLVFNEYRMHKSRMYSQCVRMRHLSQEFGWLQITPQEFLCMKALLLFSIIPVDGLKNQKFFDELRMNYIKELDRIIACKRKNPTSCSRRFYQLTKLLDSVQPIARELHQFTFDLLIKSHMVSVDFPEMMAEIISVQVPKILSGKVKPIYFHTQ
T1 sequence (Q96SW2 whole entry, looked up): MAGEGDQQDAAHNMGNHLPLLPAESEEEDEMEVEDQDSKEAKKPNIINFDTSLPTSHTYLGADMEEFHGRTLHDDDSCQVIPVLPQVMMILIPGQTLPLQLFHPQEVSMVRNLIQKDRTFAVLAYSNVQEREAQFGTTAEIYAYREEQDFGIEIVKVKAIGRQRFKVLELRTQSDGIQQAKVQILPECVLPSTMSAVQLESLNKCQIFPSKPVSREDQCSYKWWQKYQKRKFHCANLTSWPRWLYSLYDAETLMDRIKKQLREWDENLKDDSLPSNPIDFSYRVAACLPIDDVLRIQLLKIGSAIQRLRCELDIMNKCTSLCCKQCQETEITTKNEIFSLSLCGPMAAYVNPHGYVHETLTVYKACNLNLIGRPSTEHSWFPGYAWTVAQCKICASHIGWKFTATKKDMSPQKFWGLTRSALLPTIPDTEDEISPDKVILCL

SMILES	Activity [1] [%]	Activity [2] [%]	Activity [3] [%]	Activity [4] [%]
CC1(C)[C@H](NC(=O)c2ccc(NCCCCCCCNc3ccc4c(c3)C(=O)N(C3CCC(=O)NC3=O)C4=O)cc2)C(C)(C)[C@H]1Oc1ccc(C#N)c(Cl)c1 (some centres not stated)	58	28	79	62
CC1(C)[C@H](NC(=O)c2ccc(N3CCN(CCNc4cccc5c4C(=O)N(C4CCC(=O)NC4=O)C5=O)CC3)cc2)C(C)(C)[C@H]1Oc1ccc(C#N)c(Cl)c1 (some centres not stated)	23	< 5	41	32
CC1(C)[C@H](NC(=O)c2ccc(NCCCCCCNc3cccc4c3C(=O)N(C3CCC(=O)NC3=O)C4=O)cc2)C(C)(C)[C@H]1Oc1ccc(C#N)c(Cl)c1 (some centres not stated)	22	10	43	48
CC1(C)[C@H](NC(=O)c2ccc(NCCCCCNc3cccc4c3C(=O)N(C3CCC(=O)NC3=O)C4=O)cc2)C(C)(C)[C@H]1Oc1ccc(C#N)c(Cl)c1 (some centres not stated)	9	< 5	36	38
CC1(C)[C@H](NC(=O)c2ccc(NCCCCNc3ccc4c(c3)C(=O)N(C3CCC(=O)NC3=O)C4=O)cc2)C(C)(C)[C@H]1Oc1ccc(C#N)c(Cl)c1 (some centres not stated)	76	42	55	21
CC1(C)[C@H](NC(=O)c2ccc(N3CCN(CCCCNc4cccc5c4C(=O)N(C4CCC(=O)NC4=O)C5=O)CC3)cc2)C(C)(C)[C@H]1Oc1ccc(C#N)c(Cl)c1 (some centres not stated)	40	7	47	32
CC1(C)[C@H](NC(=O)c2ccc(N3CCN(CCCCCNc4ccc5c(c4)C(=O)N(C4CCC(=O)NC4=O)C5=O)CC3)cc2)C(C)(C)[C@H]1Oc1ccc(C#N)c(Cl)c1 (some centres not stated)	59	12	85	60
CC1(C)[C@H](NC(=O)c2ccc(NCCCCCCCCNc3ccc4c(c3)C(=O)N(C3CCC(=O)NC3=O)C4=O)cc2)C(C)(C)[C@H]1Oc1ccc(C#N)c(Cl)c1 (some centres not stated)	76	48	82	73
CC1(C)[C@H](NC(=O)c2ccc(N3CCN(CCCNc4cccc5c4C(=O)N(C4CCC(=O)NC4=O)C5=O)CC3)cc2)C(C)(C)[C@H]1Oc1ccc(C#N)c(Cl)c1 (some centres not stated)	< 5	< 5	< 5	9
CC1(C)[C@H](NC(=O)c2ccc(C(=O)N3CCN(C4CN(c5ccc6c(c5)C(=O)N(C5CCC(=O)NC5=O)C6=O)C4)CC3)cc2)C(C)(C)[C@H]1Oc1ccc(C#N)c(Cl)c1 (some centres not stated)	83	71	95	83
CC1(C)[C@H](NC(=O)c2ccc(N3CCN(C4CN(c5ccc6c(c5)C(=O)N(C5CCC(=O)NC5=O)C6=O)C4)CC3)cc2)C(C)(C)[C@H]1Oc1ccc(C#N)c(Cl)c1 (some centres not stated)	77	54	91	73
CC1(C)[C@H](NC(=O)c2ccc(N3CCN(CCCCNc4ccc5c(c4)C(=O)N(C4CCC(=O)NC4=O)C5=O)CC3)cc2)C(C)(C)[C@H]1Oc1ccc(C#N)c(Cl)c1 (some centres not stated)	63	42	84	82
CC1(C)[C@H](NC(=O)c2ccc(N3CCC4(CC3)CC(Nc3ccc5c(c3)C(=O)N(C3CCC(=O)NC3=O)C5=O)C4)cc2)C(C)(C)[C@H]1Oc1ccc(C#N)c(Cl)c1 (some centres not stated)	16	0	82	88
CC1(C)[C@H](NC(=O)c2ccc(N3CCC4(CCC(Nc5ccc6c(c5)C(=O)N(C5CCC(=O)NC5=O)C6=O)CC4)CC3)cc2)C(C)(C)[C@H]1Oc1ccc(C#N)c(Cl)c1 (some centres not stated)	30	13	38	57
CC1(C)[C@H](NC(=O)c2ccc(NCCCNc3ccc4c(c3)C(=O)N(C3CCC(=O)NC3=O)C4=O)cc2)C(C)(C)[C@H]1Oc1ccc(C#N)c(Cl)c1 (some centres not stated)	25	0	63	70

Next, values leading:

Activity [1] [%]	Activity [2] [%]	Activity [3] [%]	Activity [4] [%]	SMILES
45	22	87	90	CC1(C)[C@H](NC(=O)c2ccc(N3CCN(CC4CCN(c5ccc6c(c5)C(=O)N(C5CCC(=O)NC5=O)C6=O)CC4)CC3)cc2)C(C)(C)[C@H]1Oc1ccc(C#N)c(C(F)(F)F)c1 (some centres not stated)
48	15	73	82	CC1(C)[C@H](NC(=O)c2ccc(N3CCN(C4CCC5(CC4)CN(c4ccc6c(c4)C(=O)N(C4CCC(=O)NC4=O)C6=O)C5)CC3)cc2)C(C)(C)[C@H]1Oc1ccc(C#N)c(Cl)c1 (some centres not stated)
	76		[…]	CC1(C)[C@H](NC(=O)c2ccc(C(=O)N3CCN(CC4CCN(c5ccc6c(c5)C(=O)N(C5CCC(=O)NC5=O)C6=O)CC4)CC3)cc2)C(C)(C)[C@H]1Oc1ccc(C#N)c(Cl)c1 (some centres not stated)
92	65	96	79	CC1(C)[C@H](NC(=O)c2ccc(C(=O)N3CCN(CC4CN(c5ccc6c(c5)C(=O)N(C5CCC(=O)NC5=O)C6=O)C4)CC3)cc2)C(C)(C)[C@H]1Oc1ccc(C#N)c(Cl)c1 (some centres not stated)
80	38	87	84	CC1(C)[C@H](NC(=O)c2ccc(N3CCN(C4CC5(CCN(c6ccc7c(c6)C(=O)N(C6CCC(=O)NC6=O)C7=O)C5)C4)CC3)cc2)C(C)(C)[C@H]1Oc1ccc(C#N)c(Cl)c1 (some centres not stated)
56	16	71	51	CC1(C)[C@H](NC(=O)c2ccc(N3CCN(CC4CC5(CCN(c6ccc7c(c6)C(=O)N(C6CCC(=O)NC6=O)C7=O)C5)C4)CC3)cc2)C(C)(C)[C@H]1Oc1ccc(C#N)c(Cl)c1 (some centres not stated)
15	< 5	75	80	CC1(C)[C@H](NC(=O)c2ccc(N3CCN(CC4CCN(c5ccc6c(c5)C(=O)N(C5CCC(=O)NC5=O)C6=O)CC4)CC3)cc2)C(C)(C)[C@H]1Oc1ccc(C#N)c(F)c1 (some centres not stated)
30	< 5	25	39	N#Cc1ccc(O[C@H]2C[C@H](NC(=O)c3ccc(N4CCN(CC5CCN(c6ccc7c(c6)C(=O)N(C6CCC(=O)NC6=O)C7=O)CC5)CC4)cc3)C2)cc1Cl (some centres not stated)
38	14	67	80	CC1(C)[C@H](NC(=O)c2ccc(N3CCN(C4CCC5(CC4)CCN(c4ccc6c(c4)C(=O)N(C4CCC(=O)NC4=O)C6=O)CC5)CC3)cc2)C(C)(C)[C@H]1Oc1ccc(C#N)c(Cl)c1 (some centres not stated)
12	6	33	41	CC1(C)[C@H](NC(=O)c2ccc(N3CCN(CC4CCN(c5ccc6c(c5)C(=O)N(C5CCC(=O)NC5=O)C6=O)CC4)CC3)cc2)C(C)(C)[C@H]1Oc1cnc(C#N)c(C(F)(F)F)c1 (some centres not stated)
19	< 5	75	90	CC1(C)[C@@H](NC(=O)c2ccc(N3CCN(CC4CCN(c5ccc6c(c5)C(=O)N(C5CCC(=O)NC5=O)C6=O)CC4)CC3)cc2)C[C@@H]1Oc1ccc(C#N)c(Cl)c1 (some centres not stated)
